This is a sample that favours compounds with a hit; in the whole collection about 1.7% have one here.
Rce1 inhib – yeast Rce1p protease inhibitors, primary screen, biochemical, fluorescence, cell-free homogeneous; CAAX prenyl protease 2 (Saccharomyces cerevisiae (strain ATCC 204508 / S288c)), Q03530; yeast membranes, quenched prenylated peptide cleavage fluorescence; calls only; 0.27% of 290,000 active;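 active means fall in fluorescence gain of 50% or more versus controls, with final raw signal at or below 3038400; inconclusive means same 50% fall but final raw signal above 3038400; inactive means fall in fluorescence gain under 50%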;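 further: plate controls were neutral control wells for no effect and wells lacking membranes for full effect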
Target sequence (Q03530 whole entry, looked up): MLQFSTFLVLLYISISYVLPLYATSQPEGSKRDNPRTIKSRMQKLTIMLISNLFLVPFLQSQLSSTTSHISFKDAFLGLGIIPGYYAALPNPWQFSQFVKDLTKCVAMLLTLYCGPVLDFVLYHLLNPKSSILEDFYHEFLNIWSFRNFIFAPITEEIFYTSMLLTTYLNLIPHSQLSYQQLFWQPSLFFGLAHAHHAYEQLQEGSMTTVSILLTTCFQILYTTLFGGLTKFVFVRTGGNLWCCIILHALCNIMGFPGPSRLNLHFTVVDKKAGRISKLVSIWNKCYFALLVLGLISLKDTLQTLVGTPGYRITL
Runt-CBFb FRET – inhibitors of RUNX1 Runt–CBFb binding, primary screen, biochemical, FRET, Cerulean-Runt, Venus-CBFb, uHTS | Runt-related transcription factor 1 (Homo sapiens) + Core-binding factor subunit beta … | Cerulean-Runt/Venus-CBFb FRET ratio 530/480, 1 h | inhibition, % at 20 µM | 0.46% of 220,000 active;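 active means inhibition over about 50% at 20 µM in the single-dose screen, limit read from the data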;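 further: 0% = DMSO wells and 100% = excess unlabeled CBFb competitor control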
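Buffer or medium: Tris pH 7.5 buffer with BSA. Assay system: Cerulean-labeled Runt domain protein. Amount: each fluorescent fusion protein 100 nM. Read-out basis: loss of energy transfer signal. Incubation: 1 h compound exposure, room temperature. Probe or stimulus: Venus-CBFb binding partner, 100 nM. Detection: FRET, excitation 422 nm, emission at 530 and 480 nm.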
Runt-SMMHC FRET – inhibitors of RUNX1 Runt–CBFb-SMMHC binding, primary screen, biochemical, FRET, Cerulean-Runt, Venus-CBFb-SMMHC, uHTS; Runt-related transcription factor 1 (Homo sapiens) + Core-binding factor subunit beta …; Cerulean-Runt/Venus-CBFb-SMMHC FRET ratio 530/480, 1 h; inhibition, % at 20 µM; 0.74% of 220,000 active; AID 1434, 2008;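 active means mean inhibition across duplicate retests at 20 µM reaching about 50%, limit read from the data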;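 further: 0% = DMSO wells and 100% = wells with excess untagged CBFb-SMMHC; inhibitors lower the FRET ratio by blocking Runt binding to CBFb-SMMHC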
RanGTP-Impb inh – inhibitors of RanGTP-importin-beta interaction, primary screen, biochemical, FRET, CFP-Ran, YFP-importin-beta, homogeneous | inhibition, % (concentration not given with the values) | 1.1% of 300,000 active | cell-free CFP-Ran/YFP-importin-beta FRET ratio | Ran GTPase (GTP-bound) - importin-beta complex;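 active means more than half of the replicate wells show a fall in the fluorescence ratio signal beyond about 16%, limit read from the data, passing the limit was not always enough; inconclusive means exactly half of the replicate wells pass the set limit; inactive means fewer than half of replicates pass the limit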;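 further: 0% = DMSO wells and 100% = Ran loaded with GDP instead of GTP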
Vif imaging – HIV Vif self-association inhibitors, primary screen, imaging, HEK293T, single point; AID 602346, 2012; inhibition, % at 7.49 µM; 0.35% of 340,000 active; HEK293T cells, Vif self-association by quenched fluorescence, 24 h; in the data active means inhibition above about 50%, passing the limit was not always enough; inconclusive means no clear call, values can overlap the other calls; inactive means below about 31%
The depositor's hits bear a star; i = inactive; ? = inconclusive; nt = no result shown; + = active, no number.

SMILES | Rce1 inhib | Runt-CBFb FRET | Runt-SMMHC FRET | RanGTP-Impb inh | Vif imaging
CCOc1ccc2nc(NS(=O)(=O)c3ccc(NC(C)=O)cc3)sc2c1 | i | 0 | -3 | -4 | 4
O=c1oc2c(CN3CCCCC3)c(O)ccc2c2c1CCCC2 | ? | 23 | 50 | 9 | 0
COC(=O)c1c([N+](=O)[O-])c(OC)c(OC)c(OC)c1[N+](=O)[O-] | nt | 1 | -1 | 1 | 3
CCCn1c(C)cc(C(=O)COC(=O)c2nccnc2N)c1C | i | 11 | 7 | 25* | 0
CCN(CC)C(=O)C1=C(C)N(CCCOC)C(=O)C(CC(=O)NCCCCc2ccccc2)C1 (stereo unspecified) | nt | nt | nt | nt | 3
CC(=O)Oc1ccc2c(c1)O/C(=C\c1ccncc1)C2=O | i | -338 | -134 | -203 | 0
Cc1cccn2c(=O)c3cc(C(=O)NCc4cccnc4)c(=N)n(C(C)C)c3nc12 | ? | 19 | 79* | 183* | -8
Cc1cccc(OCCOC(=O)c2c(-c3ccccc3)noc2C)c1 | i | nt | nt | 2 | -6
COc1ccc(OC)c(NC(=O)C2CCN(S(=O)(=O)c3cccs3)CC2)c1 | i | 0 | -2 | 1 | 3
Cc1nn2cc(-c3ccc(-c4ccccc4)cc3)nc2s1 | i | -2 | 2 | -2 | -10
N#Cc1c(N)n(-c2cccc(C(=O)O)c2)c2nc3ccccc3nc12 | i | 99* | 82* | ? | 12
COc1ccc(/C=N/Nc2cc(C)nc3ccc(OC)cc23)c(OC)c1 | i | nt | nt | 20* | 92*
Cc1nc(N2CCOCC2)nc(Oc2ccccc2)c1[N+](=O)[O-] | i | -1 | -2 | 2 | 18
CC1CCCC(NC(=O)CCN2C(=O)COc3ccccc32)C1C (stereo unspecified) | nt | nt | nt | nt | 50*
Cc1ccc(C)c(OC(=O)CN2C(=O)c3ccccc3C2=O)c1 | i | nt | nt | -3 | 6
CC1(C)c2ssc(=S)c2-c2ccccc2N1C(=O)c1ccco1 | i | 122* | -2 | -6 | 5
O=c1[nH]c(=O)c2nc(-c3ccc(Cl)cc3)cnc2[nH]1 | i | 20 | nt | 94* | 5
COc1cc(/C=C(/C#N)c2nc3ccccc3[nH]2)ccc1OC(=O)c1ccco1 | i | 5 | 10 | 28* | 6
CC1CCN(Cc2nnc(-c3cccc(Br)c3)o2)CC1 | i | nt | nt | 1 | -3
Cc1[nH]c2ccccc2c1-c1nc2ccccc2[nH]c1=O | i | nt | nt | 0 | 3
CC(C)OC(=O)CC(=O)CSc1nc2c(cc1C#N)CCCCC2 | i | 35 | 71* | 26* | -7
CCCCCCc1cc2cc(S(=O)(=O)c3ccc(F)c(Cl)c3)c(=O)oc2cc1O | i | 19 | 63* | 130* | -14
O=C(O)CCCN1C(=O)C2C3CC(C2C1=O)C1C(c2ccccc2)c2sc(=O)n(-c4ccccc4)c2SC31 (stereo unspecified) | i | -3 | -6 | -3 | -7
COc1ccc(S(=O)(=O)N2CCCCC2)cc1NS(=O)(=O)c1ccc(CNC(C)=O)cc1 | nt | nt | nt | nt | -5
COc1ccc(-c2nc3ccccc3nc2-c2ccccc2)cc1 | nt | 1 | 1 | -1 | 3
SMILES | Rce1 inhib | Runt-CBFb FRET | Runt-SMMHC FRET | RanGTP-Impb inh | Vif imaging
O=C(NN=C(Cc1ccccc1)Cc1ccccc1)c1ccccc1F | i | -3 | 1 | ? | -1
COc1ccc(CCNC(=O)[C@H](CC(C)C)NC(=O)N2CCn3c2nc2ccccc23)cc1OC | i | nt | nt | -1 | -3
Cc1cc(NC(=O)c2ccco2)ncc1NC(=O)CCc1ccccc1 | i | 2 | 3 | -4 | 1
CN(C)CCCO[C@@H]1[C@H]2OC(C)(C)O[C@H]2O[C@@H]1[C@H](O)CO | nt | nt | nt | nt | 5
CCCC[C@@H]1CNC(=S)N1CCc1cccc2ccccc12 | + | -1 | -1 | 0 | -2
CCn1nc(C)c(Br)c1-c1nc(CS(=O)(=O)c2ccsc2)no1 | i | 0 | -1 | -4 | 56*
COCCNC(=O)c1cc2c(=O)n3cccc(C)c3nc2n(Cc2ccncc2)c1=N | ? | 12 | 40 | 192* | -11
COc1ccc(/C=c2\s/c(=C/C(=O)c3ccc(C)cc3)[nH]c2=O)c(OC)c1 | i | -62 | -114 | -1 | 97*
CCN(CC)c1nc2c(c(=O)[nH]c(=O)n2C)n1Cc1ccccc1 | i | nt | nt | 0 | 10
CCOC(=O)CN1C(=O)S/C(=C\c2ccc(-c3ccc(C(=O)O)c(Cl)c3)o2)C1=O | i | nt | nt | 23* | 15
CCSc1cc(C)nc2c(-c3ccccc3)c(C)nn12 | i | -2 | -2 | 0 | -2
Clc1cccc(CNc2ccn3nc(-c4cccs4)cc3n2)c1 | nt | nt | nt | nt | 0
O=C(COc1ccc([N+](=O)[O-])cc1)Nc1ccc(S(=O)(=O)N2CCOCC2)cc1 | i | nt | nt | -3 | 55*
COCCNC(=O)/C(C#N)=C/c1c(N2CCN(c3ccccc3)CC2)nc2ccccn2c1=O | i | nt | nt | 5 | 0
COc1ccc(-c2ccc(CCC(=O)O)n2CC2CCCO2)cc1 (stereo unspecified) | i | 32 | 75* | ? | 2
O=C(O)c1ccc(N/N=C/C=C/c2ccccc2[N+](=O)[O-])cc1 | i | 5 | 2 | 0 | 54*
Cc1cc(=O)oc2cc(NS(=O)(=O)c3ccc(F)cc3)ccc12 | i | 25 | 67* | 3 | -9
Cc1c(O)c(CN(C)C)cc2c1oc(=O)c1ccccc12 | i | -11 | -19 | -4 | -3
COCCCN1C(=O)C(CC(=O)NCc2cccc3ccccc23)CC(C(=O)N2CCOCC2)=C1C (stereo unspecified) | nt | nt | nt | nt | 67*
CCOc1ccc2nc(NCCNC(=O)c3cc(OC)c(OC)c(OC)c3)c(C#N)cc2c1 | i | nt | nt | 113* | -2
CC1CCc2c(sc(Nc3nc4c(F)cccc4s3)c2C(N)=O)C1 (stereo unspecified) | i | 127* | 86* | 170* | 1
Cc1noc(C)c1S(=O)(=O)N1CCN(S(=O)(=O)c2ccccc2C#N)CC1 | i | nt | nt | 7 | 9
COc1cc(OC)c(OC)cc1/C=N/Nc1ncnc2c1[nH]c1ccccc12 | i | 20 | 75* | ? | -2
CCOC(=O)CSc1nc2sc3c(c2c(=O)n1-c1ccccc1)CCN(C)C3 | i | nt | nt | 4 | 26
